Measured values from ChEMBL document CHEMBL5058577, “EUbOPEN Chemogenomics Library 2 (Multiplex)” (2022).

System: U2OS
Assay: Multiplex assay against U2OS
Format: toxicity, cell-based
Details: human
Outline: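 With compound added, live cells were imaged on a CQ1 microscope at 37°C and 5% CO2; staining with Hoechst33342, BioTracker Green Microtubule Cytoskeleton Dye, MitoTracker Red and Annexin V Alexa Fluor 680 had been done at seeding. The CellPathfinder machine-learning gating scheme split cells into Hoechst high-intensity objects or normal cells, normal cells into healthy, pyknosed or fragmented nuclei, and pyknosed cells into mitotic or apoptotic. The tubulin, mitochondrial-mass and membrane-permeability phenotypes are per cents of healthy-nucleus cells.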

[1] = 12 h, 1 µM, compound concentration 1 uM, replicate 1
[2] = 12 h, 1 µM, compound concentration 1 uM, replicate 2
[3] = 12 h, 10 µM, compound concentration 10 uM, replicate 1
[4] = 12 h, 10 µM, compound concentration 10 uM, replicate 2
[5] = 24 h, 1 µM, compound concentration 1 uM, replicate 1
[6] = 24 h, 1 µM, compound concentration 1 uM, replicate 2
[7] = 24 h, 10 µM, compound concentration 10 uM, replicate 1
[8] = 24 h, 10 µM, compound concentration 10 uM, replicate 2
[9] = 48 h, 1 µM, compound concentration 1 uM, replicate 1
[10] = 48 h, 1 µM, compound concentration 1 uM, replicate 2
[11] = 48 h, 10 µM, compound concentration 10 uM, replicate 1
[12] = 48 h, 10 µM, compound concentration 10 uM, replicate 2

Compound: O=C(NCC(=O)N1CC[C@H](N[C@H]2CC[C@@](O)(c3ccc(-c4ncccn4)cn3)CC2)C1)c1cccc(C(F)(F)F)c1 [PF-4136309]
- Population Apoptotic (%) [1]: 79%
- Population Fragmented Nuclei (%) [1]: 25%
- Population Healthy Nuclei (%) [1]: 64%
- Population Hoechst High Intensity Objects (%) [1]: 1%
- Population Membrane Permeable-Phenotype (%) [1]: 6%
- Population Mitochondria Different-Phenotype (%) [1]: 3%
- Population Mitotic Cells (%) [1]: 20%
- Population Normal (%) [1]: 98%
- Population Pyknosed Nuclei (%) [1]: 9%
- Population Tubulin-Different-Phenotype (%) [1]: 4%
- Total Cell Count [1]: 249
- Population Apoptotic (%) [2]: 93%
- Population Fragmented Nuclei (%) [2]: 13%
- Population Healthy Nuclei (%) [2]: 74%
- Population Hoechst High Intensity Objects (%) [2]: 4%
- Population Membrane Permeable-Phenotype (%) [2]: 11%
- Population Mitochondria Different-Phenotype (%) [2]: 5%
- Population Mitotic Cells (%) [2]: 6%
- Population Normal (%) [2]: 95%
- Population Pyknosed Nuclei (%) [2]: 12%
- Population Tubulin-Different-Phenotype (%) [2]: 8%
- Total Cell Count [2]: 138
- Population Apoptotic (%) [3]: 68%
- Population Fragmented Nuclei (%) [3]: 25%
- Population Healthy Nuclei (%) [3]: 62%
- Population Hoechst High Intensity Objects (%) [3]: 4%
- Population Membrane Permeable-Phenotype (%) [3]: 15%
- Population Mitochondria Different-Phenotype (%) [3]: 4%
- Population Mitotic Cells (%) [3]: 31%
- Population Normal (%) [3]: 95%
- Population Pyknosed Nuclei (%) [3]: 12%
- Population Tubulin-Different-Phenotype (%) [3]: 9%
- Total Cell Count [3]: 242
- Population Apoptotic (%) [4]: 60%
- Population Fragmented Nuclei (%) [4]: 22%
- Population Healthy Nuclei (%) [4]: 66%
- Population Hoechst High Intensity Objects (%) [4]: 1%
- Population Membrane Permeable-Phenotype (%) [4]: 25%
- Population Mitochondria Different-Phenotype (%) [4]: 10%
- Population Mitotic Cells (%) [4]: 40%
- Population Normal (%) [4]: 98%
- Population Pyknosed Nuclei (%) [4]: 11%
- Population Tubulin-Different-Phenotype (%) [4]: 11%
- Total Cell Count [4]: 90
- Population Apoptotic (%) [5]: 80%
- Population Fragmented Nuclei (%) [5]: 22%
- Population Healthy Nuclei (%) [5]: 69%
- Population Hoechst High Intensity Objects (%) [5]: 1%
- Population Membrane Permeable-Phenotype (%) [5]: 4%
- Population Mitochondria Different-Phenotype (%) [5]: 2%
- Population Mitotic Cells (%) [5]: 20%
- Population Normal (%) [5]: 98%
- Population Pyknosed Nuclei (%) [5]: 8%
- Population Tubulin-Different-Phenotype (%) [5]: 2%
- Total Cell Count [5]: 304
- Population Apoptotic (%) [6]: 91%
- Population Fragmented Nuclei (%) [6]: 16%
- Population Healthy Nuclei (%) [6]: 76%
- Population Hoechst High Intensity Objects (%) [6]: 3%
- Population Membrane Permeable-Phenotype (%) [6]: 5%
- Population Mitochondria Different-Phenotype (%) [6]: 4%
- Population Mitotic Cells (%) [6]: 8%
- Population Normal (%) [6]: 96%
- Population Pyknosed Nuclei (%) [6]: 7%
- Total Cell Count [6]: 169
- Population Apoptotic (%) [7]: 83%
- Population Fragmented Nuclei (%) [7]: 23%
- Population Healthy Nuclei (%) [7]: 62%
- Population Hoechst High Intensity Objects (%) [7]: 3%
- Population Membrane Permeable-Phenotype (%) [7]: 10%
- Population Mitochondria Different-Phenotype (%) [7]: 3%
- Population Mitotic Cells (%) [7]: 16%
- Population Normal (%) [7]: 96%
- Population Pyknosed Nuclei (%) [7]: 13%
- Population Tubulin-Different-Phenotype (%) [7]: 3%
- Total Cell Count [7]: 271
- Population Apoptotic (%) [8]: 75%
- Population Fragmented Nuclei (%) [8]: 21%
- Population Healthy Nuclei (%) [8]: 70%
- Population Hoechst High Intensity Objects (%) [8]: 0%
- Population Membrane Permeable-Phenotype (%) [8]: 15%
- Population Mitochondria Different-Phenotype (%) [8]: 11%
- Population Mitotic Cells (%) [8]: 25%
- Population Normal (%) [8]: 99%
- Population Pyknosed Nuclei (%) [8]: 7%
- Population Tubulin-Different-Phenotype (%) [8]: 7%
- Total Cell Count [8]: 102
- Population Apoptotic (%) [9]: 87%
- Population Fragmented Nuclei (%) [9]: 14%
- Population Healthy Nuclei (%) [9]: 74%
- Population Hoechst High Intensity Objects (%) [9]: 2%
- Population Membrane Permeable-Phenotype (%) [9]: 4%
- Population Mitochondria Different-Phenotype (%) [9]: 3%
- Population Mitotic Cells (%) [9]: 12%
- Population Normal (%) [9]: 97%
- Population Pyknosed Nuclei (%) [9]: 11%
- Population Tubulin-Different-Phenotype (%) [9]: 3%
- Total Cell Count [9]: 443
- Population Apoptotic (%) [10]: 96%
- Population Fragmented Nuclei (%) [10]: 12%
- Population Healthy Nuclei (%) [10]: 75%
- Population Hoechst High Intensity Objects (%) [10]: 3%
- Population Membrane Permeable-Phenotype (%) [10]: 6%
- Population Mitotic Cells (%) [10]: 4%
- Population Normal (%) [10]: 96%
- Population Tubulin-Different-Phenotype (%) [10]: 4%
- Total Cell Count [10]: 224
- Population Apoptotic (%) [11]: 69%
- Population Fragmented Nuclei (%) [11]: 22%
- Population Healthy Nuclei (%) [11]: 61%
- Population Hoechst High Intensity Objects (%) [11]: 4%
- Population Membrane Permeable-Phenotype (%) [11]: 9%
- Population Mitochondria Different-Phenotype (%) [11]: 5%
- Population Mitotic Cells (%) [11]: 30%
- Population Normal (%) [11]: 95%
- Population Pyknosed Nuclei (%) [11]: 15%
- Population Tubulin-Different-Phenotype (%) [11]: 4%
- Total Cell Count [11]: 360
- Population Apoptotic (%) [12]: 92%
- Population Fragmented Nuclei (%) [12]: 20%
- Population Healthy Nuclei (%) [12]: 60%
- Population Hoechst High Intensity Objects (%) [12]: 0%
- Population Membrane Permeable-Phenotype (%) [12]: 15%
- Population Mitochondria Different-Phenotype (%) [12]: 8%
- Population Mitotic Cells (%) [12]: 7%
- Population Normal (%) [12]: 100%
- Population Pyknosed Nuclei (%) [12]: 18%
- Total Cell Count [12]: 138

Compound: CCCN1CCC[C@@H]2Cc3n[nH]cc3C[C@H]21.Cl [QUINPIROLE HYDROCHLORIDE]
- Population Apoptotic (%) [1]: 71%
- Population Fragmented Nuclei (%) [1]: 31%
- Population Healthy Nuclei (%) [1]: 60%
- Population Hoechst High Intensity Objects (%) [1]: 2%
- Population Membrane Permeable-Phenotype (%) [1]: 7%
- Population Mitochondria Different-Phenotype (%) [1]: 1%
- Population Mitotic Cells (%) [1]: 28%
- Population Normal (%) [1]: 97%
- Population Pyknosed Nuclei (%) [1]: 8%
- Population Tubulin-Different-Phenotype (%) [1]: 3%
- Total Cell Count [1]: 265
- Population Apoptotic (%) [2]: 61%
- Population Fragmented Nuclei (%) [2]: 21%
- Population Healthy Nuclei (%) [2]: 67%
- Population Hoechst High Intensity Objects (%) [2]: 0%
- Population Membrane Permeable-Phenotype (%) [2]: 2%
- Population Mitotic Cells (%) [2]: 38%
- Population Normal (%) [2]: 100%
- Population Pyknosed Nuclei (%) [2]: 11%
- Population Tubulin-Different-Phenotype (%) [2]: 2%
- Total Cell Count [2]: 118
- Population Apoptotic (%) [3]: 58%
- Population Fragmented Nuclei (%) [3]: 19%
- Population Healthy Nuclei (%) [3]: 72%
- Population Hoechst High Intensity Objects (%) [3]: 1%
- Population Membrane Permeable-Phenotype (%) [3]: 2%
- Population Mitochondria Different-Phenotype (%) [3]: 0%
- Population Mitotic Cells (%) [3]: 41%
- Population Normal (%) [3]: 98%
- Population Pyknosed Nuclei (%) [3]: 7%
- Population Tubulin-Different-Phenotype (%) [3]: 1%
- Total Cell Count [3]: 228
- Population Apoptotic (%) [4]: 100%
- Population Fragmented Nuclei (%) [4]: 9%
- Population Healthy Nuclei (%) [4]: 85%
- Population Hoechst High Intensity Objects (%) [4]: 2%
- Population Membrane Permeable-Phenotype (%) [4]: 6%
- Population Mitochondria Different-Phenotype (%) [4]: 5%
- Population Mitotic Cells (%) [4]: 0%
- Population Normal (%) [4]: 97%
- Population Pyknosed Nuclei (%) [4]: 4%
- Population Tubulin-Different-Phenotype (%) [4]: 2%
- Total Cell Count [4]: 126
- Population Apoptotic (%) [5]: 68%
- Population Fragmented Nuclei (%) [5]: 27%
- Population Healthy Nuclei (%) [5]: 64%
- Population Hoechst High Intensity Objects (%) [5]: 1%
- Population Membrane Permeable-Phenotype (%) [5]: 4%
- Population Mitochondria Different-Phenotype (%) [5]: 3%
- Population Mitotic Cells (%) [5]: 31%
- Population Normal (%) [5]: 98%
- Population Pyknosed Nuclei (%) [5]: 7%
- Population Tubulin-Different-Phenotype (%) [5]: 3%
- Total Cell Count [5]: 299
- Population Apoptotic (%) [6]: 77%
- Population Fragmented Nuclei (%) [6]: 18%
- Population Healthy Nuclei (%) [6]: 68%
- Population Hoechst High Intensity Objects (%) [6]: 0%
- Population Mitochondria Different-Phenotype (%) [6]: 4%
- Population Mitotic Cells (%) [6]: 22%
- Population Normal (%) [6]: 100%
- Population Pyknosed Nuclei (%) [6]: 13%
- Population Tubulin-Different-Phenotype (%) [6]: 4%
- Total Cell Count [6]: 138
- Population Apoptotic (%) [7]: 88%
- Population Fragmented Nuclei (%) [7]: 13%
- Population Healthy Nuclei (%) [7]: 80%
- Population Hoechst High Intensity Objects (%) [7]: 2%
- Population Membrane Permeable-Phenotype (%) [7]: 2%
- Population Mitochondria Different-Phenotype (%) [7]: 0%
- Population Mitotic Cells (%) [7]: 11%
- Population Normal (%) [7]: 97%
- Population Pyknosed Nuclei (%) [7]: 6%
- Population Tubulin-Different-Phenotype (%) [7]: 1%
- Total Cell Count [7]: 281
- Population Apoptotic (%) [8]: 92%
- Population Fragmented Nuclei (%) [8]: 9%
- Population Healthy Nuclei (%) [8]: 82%
- Population Hoechst High Intensity Objects (%) [8]: 0%
- Population Membrane Permeable-Phenotype (%) [8]: 0%
- Population Mitochondria Different-Phenotype (%) [8]: 1%
- Population Mitotic Cells (%) [8]: 7%
- Population Normal (%) [8]: 99%
- Population Pyknosed Nuclei (%) [8]: 8%
- Population Tubulin-Different-Phenotype (%) [8]: 0%
- Total Cell Count [8]: 163
- Population Apoptotic (%) [9]: 75%
- Population Fragmented Nuclei (%) [9]: 19%
- Population Healthy Nuclei (%) [9]: 74%
- Population Hoechst High Intensity Objects (%) [9]: 1%
- Population Membrane Permeable-Phenotype (%) [9]: 4%
- Population Mitochondria Different-Phenotype (%) [9]: 1%
- Population Mitotic Cells (%) [9]: 25%
- Population Normal (%) [9]: 98%
- Population Pyknosed Nuclei (%) [9]: 6%
- Population Tubulin-Different-Phenotype (%) [9]: 2%
- Total Cell Count [9]: 425
- Population Apoptotic (%) [10]: 78%
- Population Fragmented Nuclei (%) [10]: 17%
- Population Healthy Nuclei (%) [10]: 69%
- Population Hoechst High Intensity Objects (%) [10]: 3%
- Population Mitochondria Different-Phenotype (%) [10]: 5%
- Population Mitotic Cells (%) [10]: 21%
- Population Normal (%) [10]: 96%
- Population Pyknosed Nuclei (%) [10]: 13%
- Total Cell Count [10]: 180
- Population Apoptotic (%) [11]: 86%
- Population Fragmented Nuclei (%) [11]: 11%
- Population Healthy Nuclei (%) [11]: 78%
- Population Hoechst High Intensity Objects (%) [11]: 3%
- Population Membrane Permeable-Phenotype (%) [11]: 4%
- Population Mitochondria Different-Phenotype (%) [11]: 1%
- Population Mitotic Cells (%) [11]: 13%
- Population Normal (%) [11]: 96%
- Population Pyknosed Nuclei (%) [11]: 9%
- Population Tubulin-Different-Phenotype (%) [11]: 3%
- Total Cell Count [11]: 386
- Population Apoptotic (%) [12]: 91%
- Population Fragmented Nuclei (%) [12]: 12%
- Population Hoechst High Intensity Objects (%) [12]: 1%
- Population Membrane Permeable-Phenotype (%) [12]: 6%
- Population Mitochondria Different-Phenotype (%) [12]: 4%
- Population Mitotic Cells (%) [12]: 8%
- Population Normal (%) [12]: 98%
- Population Tubulin-Different-Phenotype (%) [12]: 2%
- Total Cell Count [12]: 251
